RAM network inh – inhibitors of the yeast RAM network, primary screen, dse1pr::URA3 reporter, 5-FOA selection; S. cerevisiae dse1pr::URA3 reporter, 5-FOA growth OD615, 2 d; analog-sensitive cbk1-as2 kinase mutant strain; inhibition, % at 50 µM; 1.8% of 190,000 active; AID 868, 2007;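 active = inhibition above a set limit, 3 SD over mean compound inhibition, cut at about 8.4% in these data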;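 note: inhibition rescues growth on 5-FOA so higher OD means more RAM inhibition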
WT yeast gro inh – growth inhibition of WT strain, primary screen, mitochondrial fusion inhibitor project, WT and mutant strains, chemical genetic; mitochondrial fusion phenotypic screen; 2.1% of 190,000 active; inhibition, % at 10 µM; in the data active = inhibition above about 58%; tested in S. cerevisiae
BB579 growth dn – growth inhibitors of yeast BB579 in restrictive medium, primary screen, yeast lifespan-shortening project, S. cerevisiae; OD615, 48 h; inhibition, % at 10 µM; 0.51% of 140,000 active; AID 804, 2007;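 active = inhibition above a set limit, 3 SD over the mean compound inhibition, cut at about 44% in these data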
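Assay system – yeast BB579 (DeaD) · Dosing – single compound dose of 10 µM, 0.25% DMSO final · Detection – OD615 turbidity measurement · Buffer or medium – CSMM-D restrictive synthetic medium containing dextrose (glucose) · Benchmarks – positive control amphotericin B 10 µg/mL · Incubation – 48 h exposure, 30 °C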
Yeast life ext – compounds extending yeast replicative lifespan, primary screen, S. cerevisiae, OD615. S. cerevisiae growth with nicotinamide; deaD strain in restrictive glucose medium. inhibition of the nicotinamide effect, % at 10 µM. 0.68% of 130,000 active. AID 775, 2007;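 active = inhibition above a set limit, placed 3 SD over the median of all compounds, cut at about 26% in these data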
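Material: Modified budding yeast, DeaD strain | Medium: Restrictive glucose medium | Probe or stimulus: 1.5 mM nicotinamide | Dosing: Single dose 10 µM compound, 0.25% DMSO | Times: 48 h at 30 °C | Technique: OD615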
Each line names hits and unclear results; the compound was inactive in the other large screens. The list is not random: actives were taken first. Their share in the collection is about 4.3%.

CN(C)CCCN(C(=O)CCc1ccccc1)c1nc2c(F)cccc2s1	WT yeast gro inh 60
O=C(Nc1ncc(Cc2ccccc2)s1)C1COc2ccccc2O1 (centres undefined)	none
Cn1c(Cl)c(/C=N/OC(=O)C2CC2)c2ccccc21	none (no result: BB579 growth dn, Yeast life ext)
Cc1ccc2nc(N(CCCN(C)C)C(=O)c3ccc(Br)s3)sc2c1	WT yeast gro inh 90 (no result: BB579 growth dn, Yeast life ext)
CCn1c(=O)c([N+](=O)[O-])c(NCCN(C)C)c2ccccc21	none (no result: BB579 growth dn, Yeast life ext)
NNC(=O)c1ccc(N2CCCCCC2)c([N+](=O)[O-])c1	none (no result: BB579 growth dn, Yeast life ext)
COc1cccc(-c2cc(C(=O)Nc3ccccc3SC)no2)c1	none
CCSC(=S)Nc1c(C)n(C)n(-c2ccccc2)c1=O	none (no result: BB579 growth dn, Yeast life ext)
CCOC(=O)c1sc(NC(=O)CSc2nccc(C)n2)nc1C	RAM network inh 8.5 (no result: BB579 growth dn, Yeast life ext)
Cc1ccc(NC(=S)N(Cc2ccc(Br)cc2)Cc2ccc(C(=O)O)cc2)cc1C	WT yeast gro inh 67 (no result: BB579 growth dn, Yeast life ext)
Cc1ccc(S(=O)(=O)C(C#N)c2nc3ccccc3nc2N2CCCC2)cc1 (centres undefined)	Yeast life ext 72
O=C(NCc1ccccn1)NC12CC3CC(CC(C3)C1)C2	Yeast life ext 32
C/C(N)=C(/C#N)C(=O)CSc1nc(C2CCCCC2)n(-c2ccccc2)n1	Yeast life ext 59
O=[N+]([O-])c1cccc(NC(=S)NCCc2ccccc2)c1	none
CCOC(=O)c1cccc(COC(=O)c2cccc(-c3nnc(-c4ccccc4)o3)c2)c1	RAM network inh 8.9
Cc1nn(-c2ccc(F)cc2)c(Cl)c1/C=C1\C(=O)Nc2ccccc21	RAM network inh 8.6
Nc1[nH]n2c(=O)c3c(nc2c1N=Nc1ccc(Cl)cc1)CCCC3	none
O=C(Nc1ccc(Cl)c(Cl)c1)Nc1ccc(Br)cc1F	WT yeast gro inh 81
COc1ccc(-c2nc(N)nc(C)c2Oc2ccccc2Br)c(O)c1	WT yeast gro inh 83
O=C(Cc1ccc(Cl)cc1Cl)Nc1cccc(S(=O)(=O)Nc2ccccc2F)c1	RAM network inh 8.8
Clc1ccc(SCCOCCN2CCc3ccccc3C2)cc1	WT yeast gro inh 61 (no result: BB579 growth dn, Yeast life ext)
Cc1nc2cc(C(F)(F)F)ccc2n1C	none (no result: BB579 growth dn, Yeast life ext)
Cc1ccc(Cc2c[nH]c(=S)s2)cc1	WT yeast gro inh 68 (no result: BB579 growth dn, Yeast life ext)
Cc1c(C(=O)O)cccc1-c1ccc(/C=N/Nc2ccc(Br)cc2)o1	BB579 growth dn 44
Cc1ccc(NC(=O)c2ccc(Nc3c([N+](=O)[O-])cc([N+](=O)[O-])cc3[N+](=O)[O-])cc2)cc1	WT yeast gro inh 60
Cc1cccc(N2CCN(C(c3ccccc3)c3nnnn3C(C)(C)C)CC2)c1C (centres undefined)	WT yeast gro inh 75 (no result: Yeast life ext)
O=C(NCc1ccccn1)C(=O)Nc1nc(C23CC4CC(CC(C4)C2)C3)cs1	WT yeast gro inh 71 (no result: BB579 growth dn, Yeast life ext)
NC(=S)N/N=C\c1c(OCc2ccccc2Cl)ccc2ccccc12	WT yeast gro inh 61 (no result: BB579 growth dn, Yeast life ext)
O=[N+]([O-])c1ccc(COc2ccc(-c3[nH]ncc3-c3ccc(Cl)cc3)c(O)c2)cc1	WT yeast gro inh 94
O=C(CCCc1c[nH]c2ccccc12)NCC1COc2ccccc2O1 (centres undefined)	none (no result: BB579 growth dn, Yeast life ext)
Cc1cc(O)c(NC(=S)NC(=O)c2ccc(-c3ccc(Cl)cc3)o2)cc1C	WT yeast gro inh 77
O=C(CCN1CCCCCC1)Nc1ccc(F)c(F)c1	none
CC1Cc2ccccc2N1C(=O)Cn1c(=O)cc(O)c2ccccc21 (centres undefined)	WT yeast gro inh 97
COc1cc(OC)cc(C(=O)N[C@H](C(=O)OCC(=O)Nc2ccc(C(C)C)cc2)C(C)C)c1	RAM network inh 8.5
C(=C\c1ccccc1)/CN1CCN(c2ncnc3c2oc2ccccc23)CC1	WT yeast gro inh 66.9
Cc1ccc2nc(SC(C(=O)Nc3ccc(F)cc3)c3ccccc3)[nH]c2c1 (centres undefined)	WT yeast gro inh 60
Cc1ccc2nc(N(CCN(C)C)C(=O)c3cc(Cl)sc3Cl)sc2c1	none
Cc1cccc2sc(N(CCCN(C)C)C(=O)c3sc4ccccc4c3Cl)nc12	WT yeast gro inh 88
C=CCn1c(CCCOc2ccc(Cl)cc2Cl)nnc1SCC(=O)Nc1nccs1	RAM network inh 8.9
COc1ccc(/C=C(\CC(=O)O)c2nc3ccccc3o2)cc1	RAM network inh 9.6 (no result: BB579 growth dn, Yeast life ext)
COc1ccccc1NS(=O)(=O)c1cccc(NC(=O)c2ccc3ccccc3n2)c1	none
Cc1ccccc1-c1nn(-c2ccc(F)cc2F)cc1CNCCCN(C)C	none (no result: BB579 growth dn, Yeast life ext)
CC(=O)NC(c1ccccc1)c1cc([N+](=O)[O-])c2cccnc2c1O (centres undefined)	none (no result: BB579 growth dn, Yeast life ext)
Cc1c(N=Nc2c(-c3ccc([N+](=O)[O-])cc3)[nH]n(C(N)=S)c2=O)cccc1[N+](=O)[O-]	RAM network inh 11 (no result: BB579 growth dn, Yeast life ext)
CC(C)CCn1c(COc2ccccc2)n[nH]c1=S	none (no result: BB579 growth dn, Yeast life ext)
Cc1ccc(S(=O)(=O)n2[nH]c(=O)cc2N)cc1	none (no result: BB579 growth dn, Yeast life ext)
C/C(=N\O)C(C)NC(=O)c1ccccc1 (centres undefined)	none
COc1cc(C2C(C(=O)c3ccco3)=C(O)C(=O)N2CCc2ccccc2)ccc1O (centres undefined)	none

High-throughput results from PubChem BioAssay.
